≈ marks a conversion by molar mass, not a printed value.
Legend:
Format in all cases: functional
[1] = test system: Aspergillus fumigatus; assay: Antimicrobial activity against Aspergillus fumigatus isolate 30 after 48 hrs by Etest; settings: isolate 30, 48 h
Method in brief: (§1)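 Etest strips on RPMI 1640 agar with 2% glucose, pH 7.0, run per manufacturer's instructions. Incubated at 35°C; MIC read at 48 h.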

[2] = test system: Aspergillus fumigatus; assay: Antimicrobial activity against Aspergillus fumigatus isolate 1 by oxygen consumption method
Method in brief: (§2)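 Conidial suspension in RPMI 1640 broth with posaconazole at 0.25 and 2 μg/ml. Tubes agitated 12 h at 37°C in a biological oxygen monitor. Available oxygen was monitored continuously, and the MIC was assigned from the oxygen quantification.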

[3] = test system: Aspergillus fumigatus; assay: Antimicrobial activity against Aspergillus fumigatus isolate 6 after 48 hrs by Etest; settings: isolate 6, 48 h
[4] = test system: Aspergillus fumigatus; assay: Antimicrobial activity against Aspergillus fumigatus isolate 29 after 48 hrs by Etest; settings: isolate 29, 48 h; method in brief: as §1
[5] = test system: Aspergillus fumigatus; assay: Antimicrobial activity against Aspergillus fumigatus isolate 37 after 24 hrs by Etest; settings: isolate 37, 24 h
Method in brief: (§3)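 Posaconazole Etest strips on RPMI 1640 agar with 2% glucose, pH 7.0, run per the strip maker's instructions. Incubated at 35°C. MIC read at 24 h and at 48 h, matching the time in each line.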

[6] = test system: Aspergillus fumigatus; assay: Antimicrobial activity against Aspergillus fumigatus isolate 47 after 48 hrs by Etest; settings: isolate 47, 48 h
[7] = test system: Aspergillus fumigatus; assay: Antimicrobial activity against Aspergillus fumigatus isolate 25 after 48 hrs by Etest; settings: isolate 25, 48 h; method in brief: as §1
[8] = test system: Aspergillus fumigatus; assay: Antimicrobial activity against Aspergillus fumigatus isolate 46 after 48 hrs by Etest; settings: isolate 46, 48 h
[9] = test system: Aspergillus fumigatus; assay: Antimicrobial activity against Aspergillus fumigatus isolate 14 by CLSI M38-A2 broth microdilution method
Method in brief: (§4)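 Posaconazole broth microdilution follows CLSI M38-A2. The MIC is the lowest concentration with no visible growth at 48 h. Candida parapsilosis ATCC 22019 and Candida krusei ATCC 6258 were included as QC strains in every run.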

[10] = test system: Aspergillus fumigatus; assay: Antimicrobial activity against Aspergillus fumigatus isolate 47 after 24 hrs by Etest; settings: isolate 47, 24 h
[11] = test system: Aspergillus fumigatus; assay: Antimicrobial activity against Aspergillus fumigatus isolate 30 by oxygen consumption method
Method in brief: (§5)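 Conidial suspension in RPMI 1640 broth, 1.5 ml, with two drug concentrations (0.25 and 2 μg/ml). Tubes agitated 12 h at 37°C in a biological oxygen monitor. Available oxygen monitored continuously and quantified to assign the MIC.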

[12] = test system: Aspergillus fumigatus; assay: Antimicrobial activity against Aspergillus fumigatus isolate 49 by CLSI M38-A2 broth microdilution method
[13] = test system: Aspergillus fumigatus; assay: Antimicrobial activity against Aspergillus fumigatus isolate 2 by CLSI M38-A2 broth microdilution method; method in brief: as §4
[14] = test system: Aspergillus fumigatus; assay: Antimicrobial activity against Aspergillus fumigatus isolate 46 after 24 hrs by Etest; settings: isolate 46, 24 h
[15] = test system: Aspergillus fumigatus; assay: Antimicrobial activity against Aspergillus fumigatus isolate 35 after 48 hrs by Etest; settings: isolate 35, 48 h; method in brief: as §3
[16] = test system: Aspergillus fumigatus; assay: Antimicrobial activity against Aspergillus fumigatus isolate 24 after 48 hrs by Etest; settings: isolate 24, 48 h; method in brief: as §1
[17] = test system: Aspergillus fumigatus; assay: Antimicrobial activity against Aspergillus fumigatus isolate 35 by CLSI M38-A2 broth microdilution method
Method in brief: (§6)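 CLSI M38-A2 broth microdilution with posaconazole. MIC taken as the lowest concentration with no visible growth at 48 h. C. parapsilosis ATCC 22019 and C. krusei ATCC 6258 were included as QC strains in every run.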

[18] = test system: Aspergillus fumigatus; assay: Antimicrobial activity against Aspergillus fumigatus isolate 14 after 48 hrs by Etest; settings: isolate 14, 48 h
Method in brief: (§7)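 Posaconazole Etest strips placed on RPMI 1640 agar with 2% glucose, pH 7.0, and run per the strip maker's instructions. Incubation at 35°C, with the MIC read at 24 h and at 48 h.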

[19] = test system: Aspergillus fumigatus; assay: Antimicrobial activity against Aspergillus fumigatus isolate 24 after 24 hrs by Etest; settings: isolate 24, 24 h
Method in brief: (§8)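 Etest strips on RPMI 1640 agar with 2% glucose, pH 7.0, run per manufacturer's instructions. Incubated at 35°C; MIC read at 24 h.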

[20] = test system: Aspergillus fumigatus; assay: Antimicrobial activity against Aspergillus fumigatus isolate 48 by oxygen consumption method
[21] = test system: Aspergillus fumigatus; assay: Antimicrobial activity against Aspergillus fumigatus isolate 35 by oxygen consumption method
Method in brief: (§9)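 Conidial suspension in RPMI 1640 broth, tested at two posaconazole levels (0.25 and 2 μg/ml). Agitated for 12 h at 37°C in a biological oxygen monitor. MIC derived from continuous monitoring and quantification of the available oxygen.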

[22] = test system: Aspergillus fumigatus; assay: Antimicrobial activity against Aspergillus fumigatus isolate 40 after 24 hrs by Etest; settings: isolate 40, 24 h; method in brief: as §3
[23] = test system: Aspergillus fumigatus; assay: Antimicrobial activity against Aspergillus fumigatus isolate 19 after 24 hrs by Etest; settings: isolate 19, 24 h; method in brief: as §7
[24] = test system: Aspergillus fumigatus; assay: Antimicrobial activity against Aspergillus fumigatus isolate 30 after 24 hrs by Etest; settings: isolate 30, 24 h; method in brief: as §8
[25] = test system: Aspergillus fumigatus; assay: Antimicrobial activity against Aspergillus fumigatus isolate 50 by CLSI M38-A2 broth microdilution method
[26] = test system: Aspergillus fumigatus; assay: Antimicrobial activity against Aspergillus fumigatus isolate 26 after 48 hrs by Etest; settings: isolate 26, 48 h; method in brief: as §1
[27] = test system: Aspergillus fumigatus; assay: Antimicrobial activity against Aspergillus fumigatus isolate 27 after 24 hrs by Etest; settings: isolate 27, 24 h; method in brief: as §8
[28] = test system: Aspergillus fumigatus; assay: Antimicrobial activity against Aspergillus fumigatus isolate 9 by oxygen consumption method
[29] = test system: Aspergillus fumigatus; assay: Antimicrobial activity against Aspergillus fumigatus isolate 17 after 24 hrs by Etest; settings: isolate 17, 24 h; method in brief: as §7
[30] = test system: Aspergillus fumigatus; assay: Antimicrobial activity against Aspergillus fumigatus isolate 10 by CLSI M38-A2 broth microdilution method; method in brief: as §4
[31] = test system: Aspergillus fumigatus; assay: Antimicrobial activity against Aspergillus fumigatus isolate 15 after 48 hrs by Etest; settings: isolate 15, 48 h; method in brief: as §7
[32] = test system: Aspergillus fumigatus; assay: Antimicrobial activity against Aspergillus fumigatus isolate 31 after 48 hrs by Etest; settings: isolate 31, 48 h; method in brief: as §1
[33] = test system: Aspergillus fumigatus; assay: Antimicrobial activity against Aspergillus fumigatus isolate 10 after 48 hrs by Etest; settings: isolate 10, 48 h; method in brief: as §7
[34] = test system: Aspergillus fumigatus; assay: Antimicrobial activity against Aspergillus fumigatus isolate 8 after 48 hrs by Etest; settings: isolate 8, 48 h
[35] = test system: Aspergillus fumigatus; assay: Antimicrobial activity against Aspergillus fumigatus isolate 36 by CLSI M38-A2 broth microdilution method; method in brief: as §6
[36] = test system: Aspergillus fumigatus; assay: Antimicrobial activity against Aspergillus fumigatus isolate 15 by oxygen consumption method; method in brief: as §2
[37] = test system: Aspergillus fumigatus; assay: Antimicrobial activity against Aspergillus fumigatus isolate 49 after 24 hrs by Etest; settings: isolate 49, 24 h
[38] = test system: Aspergillus fumigatus; assay: Antimicrobial activity against Aspergillus fumigatus isolate 4 after 48 hrs by Etest; settings: isolate 4, 48 h; method in brief: as §3
[39] = test system: Aspergillus fumigatus; assay: Antimicrobial activity against Aspergillus fumigatus isolate 33 by oxygen consumption method; method in brief: as §9
[40] = test system: Aspergillus fumigatus; assay: Antimicrobial activity against Aspergillus fumigatus isolate 39 after 48 hrs by Etest; settings: isolate 39, 48 h; method in brief: as §3
[41] = test system: Aspergillus fumigatus; assay: Antimicrobial activity against Aspergillus fumigatus isolate 13 by oxygen consumption method; method in brief: as §2
[42] = test system: Aspergillus fumigatus; assay: Antimicrobial activity against Aspergillus fumigatus isolate 3 by oxygen consumption method; method in brief: as §5
[43] = test system: Aspergillus fumigatus; assay: Antimicrobial activity against Aspergillus fumigatus isolate 47 by CLSI M38-A2 broth microdilution method
[44] = test system: Aspergillus fumigatus; assay: Antimicrobial activity against Aspergillus fumigatus isolate 26 by CLSI M38-A2 broth microdilution method
Method in brief: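 Reference broth microdilution per CLSI M38-A2. MIC read as absence of visible growth at 48 h. C. parapsilosis ATCC 22019 and C. krusei ATCC 6258 QC strains run in each test session.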

With `CC[C@@H]([C@H](C)O)n1ncn(-c2ccc(N3CCN(c4ccc(OC[C@@H]5CO[C@@](Cn6cncn6)(c6ccc(F)cc6F)C5)cc4)CC3)cc2)c1=O` [POSACONAZOLE] the MIC [1] was 0.5 µg/mL (≈ 0.713 µM), the MIC [2] was no less than 0.5 µg/mL and the MIC [3] was 4 µg/mL (≈ 5.71 µM). The MIC [4] was 0.25 µg/mL (≈ 0.357 µM), the MIC [5] was 0.05 µg/mL (≈ 0.0713 µM) and the MIC [6] was no more than 0.03 µg/mL. It also gave an MIC [7] of 0.25 µg/mL (≈ 0.357 µM), an MIC [8] of 0.125 µg/mL (≈ 0.178 µM) and an MIC [9] of 0.125 µg/mL (≈ 0.178 µM). It also gave an MIC [10] of no more than 0.03 µg/mL, an MIC [11] of no more than 0.25 µg/mL and an MIC [12] of 0.125 µg/mL (≈ 0.178 µM). For the same molecule, the MIC [13] was 0.5 µg/mL (≈ 0.713 µM), the MIC [14] was 0.125 µg/mL (≈ 0.178 µM) and the MIC [15] was 0.25 µg/mL (≈ 0.357 µM). The MIC [16] was 0.125 µg/mL (≈ 0.178 µM), the MIC [17] was 0.125 µg/mL (≈ 0.178 µM) and the MIC [18] was 0.5 µg/mL (≈ 0.713 µM). It also gave an MIC [19] of 0.125 µg/mL (≈ 0.178 µM), an MIC [20] of no more than 0.25 µg/mL and an MIC [21] of no more than 0.25 µg/mL. It also gave an MIC [22] of 0.125 µg/mL (≈ 0.178 µM), an MIC [23] of 0.125 µg/mL (≈ 0.178 µM) and an MIC [24] of 0.5 µg/mL (≈ 0.713 µM). The MIC [25] was 0.125 µg/mL (≈ 0.178 µM), the MIC [26] was 0.25 µg/mL (≈ 0.357 µM) and the MIC [27] was 0.125 µg/mL (≈ 0.178 µM). For the same molecule, the MIC [28] was no more than 0.25 µg/mL, the MIC [29] was 0.125 µg/mL (≈ 0.178 µM) and the MIC [30] was 0.25 µg/mL (≈ 0.357 µM). It also gave an MIC [31] of 0.06 µg/mL (≈ 0.0856 µM), an MIC [32] of 0.125 µg/mL (≈ 0.178 µM) and an MIC [33] of 0.25 µg/mL (≈ 0.357 µM). It also gave an MIC [34] of 0.25 µg/mL (≈ 0.357 µM), an MIC [35] of 0.125 µg/mL (≈ 0.178 µM) and an MIC [36] of no more than 0.25 µg/mL. For the same molecule, the MIC [37] was 0.5 µg/mL (≈ 0.713 µM), the MIC [38] was 0.25 µg/mL (≈ 0.357 µM) and the MIC [39] was no less than 0.5 µg/mL. It also gave an MIC [40] of 2 µg/mL (≈ 2.85 µM), an MIC [41] of no less than 0.5 µg/mL and an MIC [42] of no less than 0.5 µg/mL. The MIC [43] was 0.125 µg/mL (≈ 0.178 µM) and the MIC [44] was 0.125 µg/mL (≈ 0.178 µM).

Reference: ChEMBL document CHEMBL1649256, “Comparison of assessment of oxygen consumption, Etest, and CLSI M38-A2 broth microdilution methods for evaluation of the susceptibility of Aspergillus fumigatus to posaconazole” (2009)
